# Tests used:
# [1] = Apparent permeability of the compound from apical to basolateral side of human Caco2 cells; assay type: ADME, cell-based; conditions: Caco-2
# [2] = Oral bioavailability in Sprague-Dawley rat at 10 mg/kg; assay type: ADME, organism-based; conditions: in vivo
# Method in brief: (§1)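 Male Sprague–Dawley rat, oral 10 mg/kg in 0.5% (w/v) gelatin in 5% (w/v) mannitol.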
# Rattus norvegicus [3] = assay: Volume of distribution at steady state in Sprague-Dawley rat at 10 mg/kg, po; assay type: ADME, organism-based; design: dose 10 mg/kg, route oral; conditions: in vivo; method in brief: as §1
# [4] = Oral bioavailability in Sprague-Dawley rat at 5 mg/kg; assay type: ADME, organism-based; conditions: in vivo
# Method in brief: (§2)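 Male Sprague–Dawley rat, oral 5 mg/kg in 0.5% (w/v) gelatin in 5% (w/v) mannitol.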
# Rattus norvegicus [5] = assay: Volume of distribution at steady state in Sprague-Dawley rat at 5 mg/kg, po; assay type: ADME, organism-based; design: dose 5 mg/kg, route oral; conditions: in vivo; method in brief: as §2
# [6] = Volume of distribution at steady state in Sprague-Dawley rat at 1 mg/kg, iv and 5 mg/kg, po; assay type: ADME, organism-based; conditions: in vivo, read-out: Vdss
# Method in brief: (§3)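 Male Sprague–Dawley rats; iv 1 mg/kg in 30% DMA in saline and po 5 mg/kg in 0.5% (w/v) gelatin in 5% (w/v) mannitol.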
# [7] = Cmax in Sprague-Dawley rat at 1 mg/kg, iv and 5 mg/kg, po; assay type: ADME, organism-based; conditions: in vivo; method in brief: as §3
# [8] = Tmax in Sprague-Dawley rat at 1 mg/kg, iv and 5 mg/kg, po; assay type: ADME, organism-based; conditions: in vivo; method in brief: as §3
# [9] = Volume of distribution at steady state in cynomolgus monkey at 1 mg/kg, iv and 3 mg/kg, po; assay type: ADME, organism-based, Macaca fascicularis; conditions: in vivo, read-out: Vdss
# Method in brief: (§4)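 Cynomolgus monkey; iv 1 mg/kg in 30% DMA in saline and po 3 mg/kg in 0.5% (w/v) gelatin in 5% (w/v) mannitol.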
# [10] = Cmax in cynomolgus monkey at 1 mg/kg, iv and 3 mg/kg, po; assay type: ADME, organism-based, Macaca fascicularis; conditions: in vivo; method in brief: as §4
# [11] = Tmax in cynomolgus monkey at 1 mg/kg, iv and 3 mg/kg, po; assay type: ADME, organism-based, Macaca fascicularis; conditions: in vivo; method in brief: as §4
# [12] = Oral bioavailability in cynomolgus monkey at 3 mg/kg; assay type: ADME, organism-based, Macaca fascicularis; conditions: in vivo; method in brief: as §4
Structure (SMILES),Papp A→B [1] [×10⁻⁶ cm/s],also measured
O=C(Cc1ccc(Cl)cc1)N[C@H](Cc1ccc(Cl)cc1)C(=O)N[C@H]1C[C@H]2CC[C@@H](C1)N2,< 10,–
O=C(Cc1ccc(Cl)cc1)N[C@H](Cc1ccc(Cl)cc1)C(=O)NC1CCCNCC1 (some centres not stated),< 10,–
O=C(Cc1ccc(Cl)cc1)N[C@H](Cc1ccc(Cl)cc1)C(=O)NC1CCNCC1,< 10,–
CN1CCC(NC(=O)[C@@H](Cc2ccc(Cl)cc2)NC(=O)Cc2ccc(Cl)cc2)CC1,< 10,–
CN1CCN(CCCNC(=O)[C@@H](Cc2ccc(Cl)cc2)NC(=O)Cc2ccc(Cl)cc2)CC1,< 10,–
CN(C)CCCNC(=O)[C@@H](Cc1ccc(Cl)cc1)NC(=O)Cc1ccc(Cl)cc1,< 10,–
CN(C)CCCNC(=O)[C@@H](Cc1ccc(Cl)cc1)NC(=O)C1(c2ccc(Cl)cc2)CC1,< 10,–
CCCNC(=O)[C@@H](Cc1ccc(Cl)cc1)NC(=O)Cc1ccc(Cl)cc1,< 10,–
O=C(Cc1ccc(Cl)cc1)N[C@H](Cc1ccc(Cl)cc1)C(=O)NCCCO,–,bioavailability [2]: 43%; Vdss (Rattus norvegicus [3]): 2 L/kg
CN(C)[C@H]1CC[C@H](NC(=O)[C@@H](Cc2ccc(Cl)cc2)NC(=O)Cc2ccc(Cl)cc2)CC1,< 10,–
CN(C)[C@H]1CC[C@H](NC(=O)[C@@H](Cc2ccc(Cl)cc2)NC(=O)C2(c3ccc(Cl)cc3)CC2)CC1,< 10,bioavailability [4]: 17%; Vdss (Rattus norvegicus [5]): 9 L/kg
COc1ccc(C[C@@H](NC(=O)C2(c3ccc(Cl)cc3)CC2)C(=O)N[C@H]2CC[C@H](N(C)C)CC2)cc1,< 10,–
CN(C)[C@H]1CC[C@H](NC(=O)[C@@H](Cc2ccc(F)cc2)NC(=O)C2(c3ccc(Cl)cc3)CC2)CC1,< 10,–
CN(C)[C@H]1CC[C@H](NC(=O)[C@@H](Cc2ccc(Cl)cc2)NC(=O)C2(c3ccc(Cl)cc3)CCC2)CC1,< 10,–
CN(C)[C@H]1CC[C@H](NC(=O)[C@@H](Cc2ccc(Cl)cc2)NC(=O)C2(c3ccc(F)cc3)CCCC2)CC1,< 10,–
CN(C)[C@H]1CC[C@H](NC(=O)[C@@H](Cc2ccc(Cl)cc2)NC(=O)C2(c3ccc(F)cc3)CC2)CC1,< 10,bioavailability [4]: 30%; Vd [6]: 11.8 L/kg; Cmax [7]: 35 ng/mL; Tmax [8]: 5.8 h; Vd [9]: 6.4 L/kg; Cmax [10]: 41 ng/mL; Tmax [11]: 2.7 h; bioavailability [12]: 20%
CN(C)[C@H]1CC[C@H](NC(=O)[C@@H](Cc2ccc(Cl)cc2)NC(=O)Cc2ccc(F)cc2)CC1,< 10,–
O=C(Cc1ccc(Cl)cc1)N[C@H](Cc1ccc(Cl)cc1)C(=O)N[C@H]1CC[C@@H](O)CC1,< 10,–
CC(CCO)NC(=O)[C@@H](Cc1ccc(Cl)cc1)NC(=O)Cc1ccc(Cl)cc1 (stereo in doubt; 17c),< 10,–
O=C(Cc1ccc(Cl)cc1)N[C@H](Cc1ccc(Cl)cc1)C(=O)NC1CCCC(O)C1 (stereo in doubt; 17e),< 10,–
O=C(Cc1ccc(Cl)cc1)N[C@H](Cc1ccc(Cl)cc1)C(=O)NC1CCCCC1O (stereo in doubt; 17h),> 20,–

# From ChEMBL document CHEMBL1806383, “Optimisation of pharmacokinetic properties to afford an orally bioavailable and selective V1A receptor antagonist” (Bioorg Med Chem Lett, 2011)
